Only some compounds are listed: those with a hit (about 2.9% of all), similar ones and a draw of the others.
OX1R antag-1 – blocks the human orexin 1 receptor. OX1R-expressing cells, FRET antagonist read-out. inhibition, % at 6.6 µM. O43613. actives 1.8% (n = 330,000); in the data active = inhibition mostly above about 38%, no sharp cut-off; inactive = mostly below about 40%;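 note: 0% = agonist challenge alone and 100% = reference antagonist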
Target sequence (O43613 whole entry, looked up): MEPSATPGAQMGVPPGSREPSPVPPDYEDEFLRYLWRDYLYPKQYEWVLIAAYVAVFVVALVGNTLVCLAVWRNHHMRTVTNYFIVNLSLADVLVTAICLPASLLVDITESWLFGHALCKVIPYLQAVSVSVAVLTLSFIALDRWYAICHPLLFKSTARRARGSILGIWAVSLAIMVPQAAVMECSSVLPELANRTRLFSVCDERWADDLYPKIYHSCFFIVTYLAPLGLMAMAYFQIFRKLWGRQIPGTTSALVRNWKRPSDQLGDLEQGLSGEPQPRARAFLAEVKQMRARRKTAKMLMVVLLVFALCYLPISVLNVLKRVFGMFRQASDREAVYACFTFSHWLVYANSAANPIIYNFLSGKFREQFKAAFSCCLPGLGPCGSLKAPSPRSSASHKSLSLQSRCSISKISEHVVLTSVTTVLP
CHO-K1 Ca antag – nonselective inhibitor or artifact in parental CHO-K1 cells | actives 0.6% (n = 360,000) | ATP-induced calcium, Fluo-8 fluorescence | inhibition, % at 3 µM | AID 602250;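 active = inhibition above a per-plate cutoff, the plate's mean sample inhibition plus 3 SD, cut at about 24% in these data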;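 note: 0% = DMSO plus EC80 ATP and 100% = DMSO alone without ATP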
OX1R antag-2 – antagonists of human orexin 1 receptor; O43613; CHO/OX1R cells, Fluo-8 calcium fluorescence, orexin A; inhibition, % at 5 µM; actives 0.43% (n = 330,000); AID 434989;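 active = inhibition above its plate's threshold, mean inhibition of all tested compounds on the plate plus 3 SD, cut at about 37% in these data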;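 note: 0% = orexin A challenge wells and 100% = SB-334867-A antagonist wells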
M1 PAM parental – nonselective activator or artifact in parental CHO-K1 calcium assay; ATP EC20, Fluo-8 calcium fluorescence; 0% at ATP EC20, 100% at ATP max; activation, % at 3 µM; actives 0.02% (n = 360,000);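 active = activation above the run cutoff, the mean activation of all test compounds plus 3 SD, cut at about 40% in these data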;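 note: peak over basal fluorescence ratio in a 140 s read after ATP addition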
CHO parental Ca – counter-screen: ATP calcium response change in parental CHO cells | AID 463079 | inhibition, % at 5.6 µM | parental CHO-K1, ATP-induced calcium, Fluo-8 fluorescence | actives 0.63% (n = 330,000);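 active = inhibition above that plate's mean sample inhibition plus 3 SD, cut at about 26% in these data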;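 note: 0% = ATP-challenged DMSO wells and 100% = DMSO wells without ATP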
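Material: parental CHO cells / Compound: single nominal dose of 5.6 µM per compound / Signal: Fluo-8 fluorescence / Replicates: singlicate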
CHO-K1 Ca ag – nonselective activator or artifact in parental CHO-K1 cells; actives 0.48% (n = 360,000); activation, % at 3 µM; AID 602248; Fluo-8 calcium fluorescence; scaled to maximal ATP response, vehicle zero; in the data active = activation above about 15%;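 note: untransfected CHO-K1 host cells lacking M1 receptor as counterscreen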
The depositor's hits bear a star; x = no result shown.

SMILES	OX1R antag-1	CHO-K1 Ca antag	OX1R antag-2	M1 PAM parental	CHO parental Ca	CHO-K1 Ca ag
COc1cc(C(=O)Nc2ccc(-n3cnnn3)c(C)c2)cc(OC)c1OC	6	24*	-3	-7	-2	1
Cc1onc(-c2ccccc2)c1CNC(=O)Nc1ccc(C(F)(F)F)cc1	49*	12	27	1	20	15
Cc1ccc(CN2CCN(C(=O)C3CCCO3)CC2)cc1 (centres undefined)	7	-6	-11	16	-9	0
Cc1cnccc1CNC(=O)CC1C(=O)NCCN1CC(C)(C)C (centres undefined)	17	-7	-14	5	-5	0
Cn1c(=O)c2c(nc(NCc3ccc4c(c3)OCO4)n2Cc2ccc(F)cc2)n(C)c1=O	13	6	-33	22	22*	3
NS(=O)(=O)c1ccc(NN=C2CCCCC2)c([N+](=O)[O-])c1	73*	7	7	-4	17	0
O=[N+]([O-])c1cnccc1Nc1cccc(F)c1	75*	-15	-8	16	-6	0
Cc1ccc(N2C(=O)c3ccc(C(=O)N4CCN(Cc5ccccc5)CC4)cc3C2=O)cc1	13	-12	17	-13	15	11
CCCCNc1c(-c2ccc(SC(C)CC)cc2)nc2ccccn12 (centres undefined)	61	13	56*	-18	87*	1
Cc1csc(N/N=C/c2ccc([N+](=O)[O-])cc2)n1	27	-1	-14	9	-8	1
CSCCC(NS(=O)(=O)c1ccccc1F)C(=O)NCc1ccncc1 (centres undefined)	21	-2	-23	4	-14	0
Cc1cnc(NC(=O)c2ccc3c(c2)OCCO3)s1	-3	-14	12	24	-3	1
O=C(Nc1ccc(Cl)c(Cl)c1)c1ccc(Cl)c(Cl)c1	92*	16	40*	-22	59*	8
COc1ccc(S(=O)(=O)N2CCN=C2SCc2cccc(C)c2)cc1	30	1	-4	-4	-1	0
Cc1nc2ccccc2cc1OCc1ccccc1	27	15	7	12	37*	5
Cc1cc(NC(=O)c2cc3cccc([N+](=O)[O-])c3[nH]2)ccc1F	46*	13	6	-10	5	8
CCCN1CCN(CCCNC(=O)C(CC)n2nc(C)n3c(cc4occc43)c2=O)CC1 (centres undefined)	12	-9	-5	-8	-8	-1
Clc1ccccc1-c1nnc2n1-c1ccccc1SC2	13	-5	1	0	-9	4
O=C(Nc1ccc2c(c1)OCCO2)C(=O)c1c[nH]c2ccccc12	50*	-6	20	7	4	7
N#CC1=C(N)N2C(=C(C#N)C13CCCCC3)SC1CCCCC12O (centres undefined)	5	10	14	5	33*	5
O=C(Nc1ccc2ccccc2n1)c1ccccc1Br	42*	-22	-3	13	-18	1
O=C(CC1C(=O)NCCN1Cc1cccc(Oc2ccccc2)c1)NCCCn1cccn1 (centres undefined)	10	-2	3	18	-1	0
Cc1nn(C)c(C(=O)N/N=C/c2ccc(-c3ccccc3)cc2)c1Cl	0	-15	-14	7	9	1
O=C(N/N=C/c1ccccc1C(=O)O)C(=O)N1CCCCC1	16	-4	7	27	-5	19*
COc1ccc([C@H]2C[C@H](O)[C@@H](n3cc(COC(=O)c4ccccc4)nn3)CN2Cc2cccs2)cc1	x	31*	x	-10	x	0
SMILES	OX1R antag-1	CHO-K1 Ca antag	OX1R antag-2	M1 PAM parental	CHO parental Ca	CHO-K1 Ca ag
NC(=O)c1ccc(N2CCN(c3ccccc3O)CC2)c([N+](=O)[O-])c1	30	-8	1	9	8	11
Fc1ccc(CNc2nc(-c3ccccc3)nc3ccccc23)cc1	x	7	x	12	x	1
O=C(NCC1CCCN(Cc2ccc3nonc3c2)C1)c1cccc(C(F)(F)F)c1 (centres undefined)	30	-8	-26	22	-32	0
CCCc1ccc(Oc2cn[nH]c2-c2ccc(O)cc2O)cc1	-6	-10	22	9	35*	0
COc1cc2c(cc1OC)CN(c1ccc3ccccc3n1)CC2	73*	-13	-10	12	-15	2
COc1ccc(NCc2cc3ccccc3[nH]c2=O)cc1	68	10	-19	-5	-3	0
O=C(NCC(c1cccs1)N1CCOCC1)c1cc2ccccc2oc1=O (centres undefined)	26*	-16	3	2	-22	0
CCOc1ccccc1NC(=O)C(OC(=O)c1ccccc1O)c1ccccc1 (centres undefined)	10	-19	-17	32	-21	1
COc1ccc(Br)cc1/C=C/C(=O)c1ccc(NC(C)=O)cc1	58	6	-5	-3	-6	4
O=C(CNc1cccc(S(=O)(=O)N2CCCC2)c1)Nc1cccc(Br)c1	28	5	-6	-16	-1	19*
COc1ccc(NS(=O)(=O)c2cccc(C(=O)N(C)CC(=O)Nc3ccc(C)cc3)c2)cc1	10	-4	-20	18	-30	1
CCc1nnc(NC(=O)C2CC(=O)N(c3ccc(C)cc3)C2)s1 (centres undefined)	9	24*	-17	3	-13	-1
CCOc1cc(C)c(S(=O)(=O)Nc2ccc3cn[nH]c3c2)cc1C	13	23	8	-3	48*	9
Cc1onc(-c2ccccc2)c1C(O)c1ccc(F)cc1 (centres undefined)	14	33*	-18	-11	-16	7
CC(C)NC(=O)N(C)C[C@H]1Oc2ccc(NC(=O)Cc3ccccc3)cc2C(=O)N([C@H](C)CO)C[C@@H]1C	1	-13	-3	15	0	0
Cc1cc(C(=O)CSc2nc3ccccc3c(=O)[nH]2)c(C)n1CC1CCCO1 (centres undefined)	31	24*	25	2	60*	17*
c1ccc(C[n+]2csc3ccccc32)cc1	8	-3	1	-4	29*	0
Cc1ccc(C(=O)OCC(=O)Nc2ccc3c(c2)OCO3)c(O)c1	17	-14	-6	9	1	1
CCOC(=O)CCNC(=O)N1CCCC(N(C)CCc2ccc(OC)c(OC)c2)C1 (centres undefined)	4	-4	-7	18	0	1
Cc1ccc(-c2csc(NCCn3c(-c4ccncc4)nc4cc(C(F)(F)F)ccc43)n2)cc1	4	-4	-14	-1	-18	0
Cc1ccc(S(=O)(=O)n2cnc3cc([N+](=O)[O-])ccc32)c(C)c1C	39	25*	-18	-9	1	0
Cc1ccccc1N1C(=O)c2cccc([N+](=O)[O-])c2C1=O	x	-9	x	13	x	0
O=C(Nc1ccc(Br)cn1)c1ccc(Cl)s1	53*	-11	-21	-11	-31	-1
COc1ccc2[nH]c3c(NCCC4=CCCCC4)ncnc3c2c1	x	14	x	-12	x	15*
COc1c([N+](=O)[O-])cc(C(=O)NNC(=O)c2ccc(C)cc2)cc1[N+](=O)[O-]	46*	2	-13	0	-18	0

Assay outcomes (PubChem)
